Experiments:
[1] = tested on: A549; experiment: Cytotoxicity against PMA stimulated human A549 cells harboring AP-1-Luc assessed as reduction in cell viability at 60 uM preincubated for 1 hr followed by PMA stimulation measured after 5 hrs by Cell-Titer Glo assay relative to control; type: cell-based; conditions: a549, 5 h
Method in brief: (§1)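 AP-1-Luc A549 cells (9000/well) incubated 24 h, then compound (10, 30, 60 μM) or solvent added. PMA induction 1 h later, 5 h further incubation. Viability by Cell Titer Glo ATP luminescence. Solvent group treated with PMA set as 100%.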

[2] = tested on: A549; experiment: Cytotoxicity against PMA stimulated human A549 cells harboring AP-1-Luc assessed as reduction in cell viability preincubated for 1 hr followed by PMA stimulation measured after 5 hrs by Cell-Titer Glo assay; type: cell-based; conditions: a549, 5 h; method in brief: as §1
[3] = biological target: T1, Glucocorticoid receptor (Homo sapiens) (UniProt P04150); experiment: (§2) Modulation of glucocorticoid receptor in human A549 cells harboring NFkB-Luc assessed as reduction in TNFalpha-induced NFkB activity preincubated for 1 hr followed by TNFalpha stimulation measured after 5 hrs by luciferase reporter gene assay; type: cell-based
T1 sequence (whole entry): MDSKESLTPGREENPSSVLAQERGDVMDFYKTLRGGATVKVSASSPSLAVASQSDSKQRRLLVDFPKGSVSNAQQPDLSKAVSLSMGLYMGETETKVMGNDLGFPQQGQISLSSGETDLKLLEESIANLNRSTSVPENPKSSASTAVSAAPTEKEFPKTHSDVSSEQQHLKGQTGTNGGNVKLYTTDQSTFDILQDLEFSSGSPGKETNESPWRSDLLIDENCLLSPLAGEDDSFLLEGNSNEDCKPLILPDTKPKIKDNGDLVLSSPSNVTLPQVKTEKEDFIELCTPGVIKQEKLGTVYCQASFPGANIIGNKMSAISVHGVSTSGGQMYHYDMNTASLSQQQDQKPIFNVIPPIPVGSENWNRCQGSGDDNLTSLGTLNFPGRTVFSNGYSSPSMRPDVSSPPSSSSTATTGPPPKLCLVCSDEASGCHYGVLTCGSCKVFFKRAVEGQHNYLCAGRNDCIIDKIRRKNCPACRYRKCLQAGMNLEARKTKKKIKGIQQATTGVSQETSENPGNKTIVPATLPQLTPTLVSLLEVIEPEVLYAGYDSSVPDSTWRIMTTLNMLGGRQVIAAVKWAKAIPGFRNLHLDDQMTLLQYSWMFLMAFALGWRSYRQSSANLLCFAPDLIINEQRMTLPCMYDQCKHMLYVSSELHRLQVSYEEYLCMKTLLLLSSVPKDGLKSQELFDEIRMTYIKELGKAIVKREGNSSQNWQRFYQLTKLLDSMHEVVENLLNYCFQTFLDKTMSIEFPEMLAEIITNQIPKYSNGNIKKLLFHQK
Method in brief: (§3)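 A549 cells with stably integrated NF-κB-Luc (9000/well, 24 h) given compound at 10, 30 or 60 μM, dexamethasone 1 μM or solvent for 1 h. TNF (200 IU/mL) induction for 5 h, then luciferase read. Values as % of TNF-induced solvent control; four independent replicates; one-way ANOVA.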

[4] = Cytotoxicity against TNFalpha stimulated human A549 cells harboring NFkB-Luc assessed as cell viability at 30 uM preincubated for 1 hr followed by TNFalpha stimulation measured after 5 hrs by Cell-Titer Glo assay (reference value: 100%); type: cell-based; conditions: read-out: Activity
Method in brief: (§4)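 A549 cells with stably integrated NF-κB-Luc seeded at 9000/well for 24 h, then exposed to compound (10, 30, 60 μM) or solvent. TNF given 1 h later, 5 h incubation. Cell Titer Glo ATP readout, with TNF-treated solvent group as 100%.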

[5] = biological target: T1, Glucocorticoid receptor (Homo sapiens); experiment: Modulation of glucocorticoid receptor in human A549 cells assessed as 0.01 uM dexamethasone-induced GRE-driven promoter activity at 30 uM by luciferase reporter gene assay (reference value: 100%); type: cell-based
Method in brief: (§5)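 A549 cells with a stably integrated GRE-dependent promoter-luciferase construct. Compound at 10 or 30 μM given together with dexamethasone at 0.1 or 0.01 μM. Luciferase expressed as % of Dex-induced expression with solvent alone. Mean ± SD of ≥3 independent replicates.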

[6] = tested on: A549; experiment: Cytotoxicity against TNFalpha stimulated human A549 cells harboring NFkB-Luc assessed as reduction in cell viability at 60 uM preincubated for 1 hr followed by TNFalpha stimulation measured after 5 hrs by Cell-Titer Glo assay relative to control; type: cell-based; conditions: a549, 5 h; method in brief: as §4
[7] = Cytotoxicity against PMA stimulated human A549 cells harboring AP-1-Luc assessed as cell viability at 30 uM preincubated for 1 hr followed by PMA stimulation measured after 5 hrs by Cell-Titer Glo assay (reference value: 100%); type: cell-based; conditions: read-out: Activity; method in brief: as §1
[8] = tested on: A549; experiment: Cytotoxicity against TNFalpha stimulated human A549 cells harboring NFkB-Luc assessed as reduction in cell viability preincubated for 1 hr followed by TNFalpha stimulation measured after 5 hrs by Cell-Titer Glo assay; type: cell-based; conditions: a549, 5 h; method in brief: as §4
[9] = tested on: A549; experiment: Inhibition of TNFalpha-induced NFkB activity in GR knockout human A549 cells harboring NFkB-Luc assessed as NFkB activity at 30 uM preincubated for 1 hr followed by TNFalpha stimulation measured after 5 hrs by luciferase reporter gene assay (reference value: 100%); type: functional; set-up: scale not given: the % may be the effect or the level left
Method in brief: (§6)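 GR-knockout A549 cells carrying stably integrated NF-κB-Luc. Pretreatment 1 h with compound (30 μM) or dexamethasone (1 μM), then TNF (200 IU/mL) for 5 h. Luciferase luminescence as % of TNF-induced solvent control.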

[10] = Cytotoxicity against GR knockout human A549 cells harboring Neo-Luc assessed as cell viability at 30 uM by Cell-Titer Glo assay (reference value: 100%); type: cell-based; conditions: read-out: Activity
Method in brief: (§7)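 NeoLuc A549 cells (9000/well) incubated 24 h, then test compound or solvent added; viability by Cell Titer Glo ATP luminescence, run by the same protocol as the reporter assays. Solvent-treated control taken as 100%.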

[11] = biological target: T1, Glucocorticoid receptor (Homo sapiens); experiment: Modulation of glucocorticoid receptor in human A549 cells assessed as 0.01 uM dexamethasone-induced GRE-driven promoter activity at 10 uM by luciferase reporter gene assay (reference value: 100%); type: cell-based; method in brief: as §5
[12] = tested on: A549; experiment: Cytotoxicity against GR knockout human A549 cells harboring Neo-Luc assessed as reduction in cell viability at 60 uM by Cell-Titer Glo assay relative to control; type: cell-based; conditions: a549, 60 µM; method in brief: as §7
[13] = biological target: T1, Glucocorticoid receptor (Homo sapiens); experiment: Modulation of glucocorticoid receptor in human A549 cells assessed as 0.1 uM dexamethasone-induced GRE-driven promoter activity at 10 uM by luciferase reporter gene assay (reference value: 100%); type: cell-based; method in brief: as §5
[14] = biological target: T1, Glucocorticoid receptor (Homo sapiens); experiment: Modulation of glucocorticoid receptor in human A549 cells assessed as 0.1 uM dexamethasone-induced GRE-driven promoter activity at 30 uM by luciferase reporter gene assay (reference value: 100%); type: cell-based; method in brief: as §5
[15] = biological target: T1, Glucocorticoid receptor (Homo sapiens); experiment: Modulation of glucocorticoid receptor in human A549 cells harboring AP-1-Luc assessed as reduction in PMA-induced AP-1 activity preincubated for 1 hr followed by PMA stimulation measured after 5 hrs by luciferase reporter gene assay; type: cell-based
Method in brief: (§8)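 AP-1-Luc A549 cells (9000/well, 24 h) pretreated 1 h with compound (10–60 μM), dexamethasone 1 μM or solvent, then PMA-induced for 5 h. Luciferase activity as % of PMA-induced solvent group. One-way ANOVA with Tukey test.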

[16] = Cytotoxicity against GR knockout human A549 cells harboring Neo-Luc assessed as cell viability at 60 uM by Cell-Titer Glo assay (reference value: 100%); type: cell-based; conditions: read-out: Activity; method in brief: as §7
[17] = Cytotoxicity against PMA stimulated human A549 cells harboring AP-1-Luc assessed as cell viability at 60 uM preincubated for 1 hr followed by PMA stimulation measured after 5 hrs by Cell-Titer Glo assay (reference value: 100%); type: cell-based; conditions: read-out: Activity; method in brief: as §1
[18] = biological target: T1, Glucocorticoid receptor (Homo sapiens); experiment: as §2, with “activity by measuring NFkB activity at 60 uM” for “activity”, “assay (reference value: 100%)” for “assay”; type: cell-based; set-up: scale not given: the % may be the effect or the level left; method in brief: as §3
[19] = biological target: T1, Glucocorticoid receptor (Homo sapiens); experiment: Modulation of glucocorticoid receptor in human A549 cells harboring AP-1-Luc assessed as reduction in PMA-induced AP-1 activity by measuring AP-1 activity at 60 uM preincubated for 1 hr followed by PMA stimulation measured after 5 hrs by luciferase reporter gene assay (reference value: 100%); type: cell-based; set-up: scale not given: the % may be the effect or the level left; method in brief: as §8
[20] = Cytotoxicity against TNFalpha stimulated human A549 cells harboring NFkB-Luc assessed as cell viability at 60 uM preincubated for 1 hr followed by TNFalpha stimulation measured after 5 hrs by Cell-Titer Glo assay (reference value: 100%); type: cell-based; conditions: read-out: Activity; method in brief: as §4
[21] = biological target: T1, Glucocorticoid receptor (Homo sapiens); experiment: Modulation of glucocorticoid receptor in human A549 cells assessed as TNFalpha-induced CCL2 production at 30 uM preincubated for 1 hr followed by TNFalpha stimulation measured after 5 hrs by ELISA (reference value: 100%); type: cell-based
Method in brief: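 Basal (non-reporter) A549 cells treated with compound at 30 μM, then TNF (200 IU/mL). CCL2 protein in medium measured by ELISA, as % of TNF-treated solvent control. Mean ± SD of three independent replicates; Student's t test.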

[22] = tested on: A549; experiment: Inhibition of TNFalpha-induced NFkB activity in GR knockout human A549 cells harboring NFkB-Luc assessed as NFkB activity at 1 uM preincubated for 1 hr followed by TNFalpha stimulation measured after 5 hrs by luciferase reporter gene assay (reference value: 100%); type: functional; set-up: scale not given: the % may be the effect or the level left; method in brief: as §6

Structure (SMILES)	Activity [1]	Activity [2]	Activity [3]	viability at 5 h, 30 µM [4]	Activity [5]	Activity [6]	viability at 5 h, 30 µM [7]	Activity [8]	Activity [9]	viability at 30 µM [10]	Activity [11]	Activity [12]	Activity [13]	Activity [14]	Activity [15]	Activity [19]	Activity [21]	other results
C/C=C(/C)C(=O)O[C@@H]1C[C@@](O)(C(C)C)[C@@H]2CCC(C)=C[C@@H](O)[C@]21C	<= 10%	Dose-dependent effect	Dose-dependent effect	> 97%	77%	<= 10%	> 97%	Dose-dependent effect	91.8%	> 97%	> 90%	<= 10%	> 90%	80.9%	Dose-dependent effect			
C/C=C(/C)C(=O)O[C@@H]1C[C@@](O)(C(C)C)[C@@H]2CCC(C)=C[C@@H](OC(C)=O)[C@]21C		Dose-dependent effect	Dose-dependent effect	> 95%	48.9%		> 95%	Dose-dependent effect	83.6%	> 95%	70.1%		78%	67.1%	Dose-dependent effect	41%	72.1%	viability at 60 µM [16]: 90%; viability at 5 h, 60 µM [17]: 93.4%; Activity [18]: 52%; viability at 5 h, 60 µM [20]: 97.3%
C[C@@H]1C[C@H]2[C@@H]3CCC4=CC(=O)C=C[C@]4(C)[C@@]3(F)[C@@H](O)C[C@]2(C)[C@@]1(O)C(=O)CO [DEXAMETHASONE]																		Activity [22]: 97.2%
C/C=C(/C)C(=O)O[C@@H]1C[C@@](O)(C(C)C)[C@@H]2CC=C(C)C(=O)[C@@H](O)[C@]21C		Dose-dependent effect	Dose-dependent effect		52.8%			Dose-dependent effect			> 90%		> 90%	71.6%	Dose-dependent effect			
C/C=C(/C)C(=O)O[C@H]1C[C@@](C)(O)C(=O)[C@@H](OC(=O)/C(C)=C\C)[C@@]2(C)CC[C@@](O)(C(C)C)[C@H]12		Dose-dependent effect	Dose-dependent effect		83.5%			Dose-dependent effect			> 90%		> 90%	> 90%	Dose-dependent effect			
C/C=C(/C)C(=O)O[C@@H]1C=C(C)CC[C@]2(O)[C@@H](C(C)C)CC(=O)[C@]12C	<= 10%	Dose-dependent effect	Dose-dependent effect	> 97%	80.4%	<= 10%	> 97%	Dose-dependent effect		> 97%	> 90%	<= 10%	> 90%	74.5%	Dose-dependent effect	41.4%	70.1%	

Source: ChEMBL document CHEMBL4118052, “Involvement of the Glucocorticoid Receptor in Pro-inflammatory Transcription Factor Inhibition by Daucane Esters from Laserpitium zernyi” (J Nat Prod, 2017)
